Laboratory results as given in ChEMBL document CHEMBL4480400, “Development of an N-Acyl Amino Acid That Selectively Inhibits the Glycine Transporter 2 To Produce Analgesia in a Rat Model of Chronic Pain” (J Med Chem, 2019).
The source made the active and inactive calls. No cut-off for these calls is given here.

Columns and labels:
[1] = biological target: Mu-type opioid receptor (Homo sapiens) (UniProt P35372); test: Displacement of [3H]DAMGO from recombinant human mu-type opioid receptor at 10 uM after 120 mins by scintillation counting relative to control
[2] = biological target: T1, Sodium- and chloride-dependent glycine transporter 2 (Homo sapiens, UniProt Q9Y345); test: Inhibition of recombinant human GlyT2a expressed in Xenopus laevis oocytes assessed as reduction in channel current by two-electrode voltage clamp electrophysiology; assay type: cell-based
T1 sequence (Q9Y345 whole entry): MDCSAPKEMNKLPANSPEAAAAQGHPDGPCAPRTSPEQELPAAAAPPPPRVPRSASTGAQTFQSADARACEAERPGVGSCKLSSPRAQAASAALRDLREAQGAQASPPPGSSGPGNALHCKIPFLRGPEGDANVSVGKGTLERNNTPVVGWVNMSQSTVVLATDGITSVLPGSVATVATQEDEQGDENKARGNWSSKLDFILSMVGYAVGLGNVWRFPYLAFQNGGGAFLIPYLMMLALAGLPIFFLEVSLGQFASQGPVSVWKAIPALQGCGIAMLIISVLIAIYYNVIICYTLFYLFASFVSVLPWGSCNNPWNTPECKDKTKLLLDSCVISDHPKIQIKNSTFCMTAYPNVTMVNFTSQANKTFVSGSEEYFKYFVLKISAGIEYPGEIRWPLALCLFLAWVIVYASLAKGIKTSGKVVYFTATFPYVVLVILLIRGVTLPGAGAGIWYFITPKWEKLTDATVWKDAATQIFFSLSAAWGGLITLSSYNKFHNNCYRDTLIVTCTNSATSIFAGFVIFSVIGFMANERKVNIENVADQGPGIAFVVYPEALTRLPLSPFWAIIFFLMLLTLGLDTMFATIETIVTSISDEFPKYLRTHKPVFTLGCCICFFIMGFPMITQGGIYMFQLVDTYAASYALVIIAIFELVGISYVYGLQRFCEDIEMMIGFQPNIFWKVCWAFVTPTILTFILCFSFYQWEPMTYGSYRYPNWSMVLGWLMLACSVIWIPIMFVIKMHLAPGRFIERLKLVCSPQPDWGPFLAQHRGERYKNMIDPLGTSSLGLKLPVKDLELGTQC

[3] = biological target: Cannabinoid receptor 1 (Homo sapiens) (UniProt P21554); test: Antagonist activity at human CB1 receptor
[4] = biological target: Cannabinoid receptor 2 (Homo sapiens) (UniProt P34972); test: Agonist activity at human CB2 receptor
[5] = Ratio of drug uptake in Sprague-Dawley rat brain to plasma at 27.5 mg/kg, ip after 1 hr by UPLC analysis; assay type: ADME, organism-based; conditions: read-out: BPR
Method in brief: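 Male Sprague-Dawley rats (250–306 g) got one ip dose of a suspension (10% v/v DMSO, 1% solutol HS-15 in 50 mM PBS, pH 7.4). Terminal cardiac-puncture heparinised plasma and whole brain were sampled over 24 h, n=3 rats per time point. Samples were extracted by protein precipitation and read by UPLC-MS/MS in positive ESI MRM with a diazepam internal standard. Parameters are non-compartmental; the time-averaged B/P comes from AUC0-24h.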

[6] = biological target: Sodium channel protein type 3 subunit alpha (Homo sapiens) (UniProt Q9NY46); test: Inhibition of human NaV1.3 expressed in HEK293 cells at 1 uM; assay type: cell-based
Sequence of Sodium channel protein type 3 subunit alpha (Homo sapiens) (Q9NY46 whole entry, looked up): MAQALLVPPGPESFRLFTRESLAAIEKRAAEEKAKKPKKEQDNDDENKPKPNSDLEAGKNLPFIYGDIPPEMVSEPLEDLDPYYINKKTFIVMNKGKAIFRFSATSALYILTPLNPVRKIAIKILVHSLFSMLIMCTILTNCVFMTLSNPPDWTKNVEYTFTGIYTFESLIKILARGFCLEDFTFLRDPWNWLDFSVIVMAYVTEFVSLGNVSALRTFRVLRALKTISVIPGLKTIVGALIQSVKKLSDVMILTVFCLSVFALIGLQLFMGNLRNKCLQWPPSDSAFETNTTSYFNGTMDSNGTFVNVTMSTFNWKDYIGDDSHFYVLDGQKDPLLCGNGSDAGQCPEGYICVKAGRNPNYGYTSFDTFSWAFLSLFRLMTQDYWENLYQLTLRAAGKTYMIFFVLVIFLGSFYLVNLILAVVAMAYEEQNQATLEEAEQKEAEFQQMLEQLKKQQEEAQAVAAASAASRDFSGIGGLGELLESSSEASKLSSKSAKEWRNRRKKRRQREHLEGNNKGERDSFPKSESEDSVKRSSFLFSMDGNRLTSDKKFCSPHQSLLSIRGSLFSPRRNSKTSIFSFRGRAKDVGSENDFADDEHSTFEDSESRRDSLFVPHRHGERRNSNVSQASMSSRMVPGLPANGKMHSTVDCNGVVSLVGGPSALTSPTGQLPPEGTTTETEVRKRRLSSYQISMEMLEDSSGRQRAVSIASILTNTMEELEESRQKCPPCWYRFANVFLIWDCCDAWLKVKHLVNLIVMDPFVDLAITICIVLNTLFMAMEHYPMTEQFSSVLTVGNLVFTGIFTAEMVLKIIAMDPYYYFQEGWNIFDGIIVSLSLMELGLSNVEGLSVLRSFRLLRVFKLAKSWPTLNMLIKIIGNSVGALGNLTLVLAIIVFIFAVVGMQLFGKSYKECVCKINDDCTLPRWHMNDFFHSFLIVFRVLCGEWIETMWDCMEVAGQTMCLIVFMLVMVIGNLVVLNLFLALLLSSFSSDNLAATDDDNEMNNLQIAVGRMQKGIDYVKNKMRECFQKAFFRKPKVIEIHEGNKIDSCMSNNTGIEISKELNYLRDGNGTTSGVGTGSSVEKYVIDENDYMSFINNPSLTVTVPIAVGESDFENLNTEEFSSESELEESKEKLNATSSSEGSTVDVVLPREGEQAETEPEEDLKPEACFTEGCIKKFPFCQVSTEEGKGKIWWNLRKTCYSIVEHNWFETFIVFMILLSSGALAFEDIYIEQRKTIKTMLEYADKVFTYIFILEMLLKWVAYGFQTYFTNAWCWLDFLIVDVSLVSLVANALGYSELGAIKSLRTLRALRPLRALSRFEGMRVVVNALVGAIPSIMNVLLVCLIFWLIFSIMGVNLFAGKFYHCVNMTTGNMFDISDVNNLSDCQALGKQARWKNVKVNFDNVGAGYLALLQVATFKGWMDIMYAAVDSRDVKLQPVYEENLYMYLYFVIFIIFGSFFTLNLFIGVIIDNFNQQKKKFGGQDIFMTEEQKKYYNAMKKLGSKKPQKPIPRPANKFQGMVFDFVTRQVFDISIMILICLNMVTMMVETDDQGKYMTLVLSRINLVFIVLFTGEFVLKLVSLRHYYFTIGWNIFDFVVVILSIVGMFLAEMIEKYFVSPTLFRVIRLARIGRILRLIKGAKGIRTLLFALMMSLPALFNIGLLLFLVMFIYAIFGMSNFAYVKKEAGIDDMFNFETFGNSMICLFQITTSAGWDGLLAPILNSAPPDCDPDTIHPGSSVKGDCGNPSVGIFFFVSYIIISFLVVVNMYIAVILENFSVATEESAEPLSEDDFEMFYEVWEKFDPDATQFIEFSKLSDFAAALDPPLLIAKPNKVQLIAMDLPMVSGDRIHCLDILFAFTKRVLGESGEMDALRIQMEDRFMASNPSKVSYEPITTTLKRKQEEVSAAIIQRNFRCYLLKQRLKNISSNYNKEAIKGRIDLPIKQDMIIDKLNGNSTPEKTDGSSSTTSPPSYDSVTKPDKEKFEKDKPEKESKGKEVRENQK

Sequence of Cannabinoid receptor 2 (Homo sapiens) (P34972 whole entry): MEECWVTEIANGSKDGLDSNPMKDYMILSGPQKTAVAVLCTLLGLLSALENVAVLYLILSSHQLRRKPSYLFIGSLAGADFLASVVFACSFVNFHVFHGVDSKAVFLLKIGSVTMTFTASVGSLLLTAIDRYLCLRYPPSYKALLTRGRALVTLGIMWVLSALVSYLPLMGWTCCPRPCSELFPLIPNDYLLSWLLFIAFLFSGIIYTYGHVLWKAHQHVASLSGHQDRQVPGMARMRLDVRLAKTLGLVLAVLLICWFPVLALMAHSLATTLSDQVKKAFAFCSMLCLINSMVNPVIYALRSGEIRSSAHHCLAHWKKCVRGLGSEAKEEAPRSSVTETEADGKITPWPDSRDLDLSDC
Sequence of Cannabinoid receptor 1 (Homo sapiens) (P21554 whole entry): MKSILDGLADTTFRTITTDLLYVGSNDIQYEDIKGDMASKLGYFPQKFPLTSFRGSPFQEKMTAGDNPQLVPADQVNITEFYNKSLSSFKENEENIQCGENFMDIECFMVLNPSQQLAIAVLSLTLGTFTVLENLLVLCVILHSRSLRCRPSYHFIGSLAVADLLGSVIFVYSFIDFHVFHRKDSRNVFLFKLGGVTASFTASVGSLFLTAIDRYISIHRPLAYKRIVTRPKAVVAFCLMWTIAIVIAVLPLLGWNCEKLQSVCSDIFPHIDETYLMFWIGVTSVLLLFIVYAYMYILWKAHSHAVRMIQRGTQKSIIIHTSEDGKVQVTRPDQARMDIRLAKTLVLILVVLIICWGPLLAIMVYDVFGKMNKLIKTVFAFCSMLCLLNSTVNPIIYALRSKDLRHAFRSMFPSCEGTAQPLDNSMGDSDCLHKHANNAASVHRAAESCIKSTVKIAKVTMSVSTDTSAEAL
Sequence of Mu-type opioid receptor (Homo sapiens) (P35372 whole entry): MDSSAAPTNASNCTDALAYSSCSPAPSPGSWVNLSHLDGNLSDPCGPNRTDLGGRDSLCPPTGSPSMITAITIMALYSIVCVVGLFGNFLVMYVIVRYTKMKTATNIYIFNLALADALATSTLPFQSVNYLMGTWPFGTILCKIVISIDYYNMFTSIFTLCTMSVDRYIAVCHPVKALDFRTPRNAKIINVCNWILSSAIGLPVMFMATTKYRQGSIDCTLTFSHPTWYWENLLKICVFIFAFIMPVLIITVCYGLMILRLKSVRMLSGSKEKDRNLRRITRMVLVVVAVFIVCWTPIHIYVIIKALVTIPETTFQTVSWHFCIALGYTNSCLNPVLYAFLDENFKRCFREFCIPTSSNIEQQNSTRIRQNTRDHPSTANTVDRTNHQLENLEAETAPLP

inhibition [1]: > 50%
IC50 [2]: 48.3 nM
inhibition [3]: inactive
Activity [4]: inactive
Kp at 1 h [5]: 0.08
inhibition [6]: inactive
Structure (SMILES): CCCCCCCC/C=C\CCCCCCCC(=O)N[C@H](CCCCN)C(=O)O.Cl
